From ChEMBL document CHEMBL4177770, “Discovery of MK-6169, a Potent Pan-Genotype Hepatitis C Virus NS5A Inhibitor with Optimized Activity against Common Resistance-Associated Substitutions” (J Med Chem, 2018)
Changes are numbered by the printed parent chain.

Key:
[1] = Drug level in Wistar Han rat at 10 mg/kg, po measured at 24 hrs by LC/MS method; type: ADME, organism-based; details: in vivo, read-out: Drug uptake
Method in brief: (§1)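 Male Wistar Han rats, two per dosing group, dosed orally at 10 mg/kg in 10% TWEEN. Plasma was separated from collected blood by centrifugation and analysed by LC/MS.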

[2] = Cmax in Wistar Han rat at 10 mg/kg, po by LC/MS method; type: ADME, organism-based; parameters: dose 10 mg/kg, route oral; details: in vivo; method in brief: as §1
[3] = system: T1, Nonstructural protein 5A (Hepatitis C virus), Q5L478 [Y93H]; assay: Inhibition of NS5A Y93H mutant in HCV genotype 1a infected in HuH7 replicon cells assessed as decrease in viral replication after 3 days by RT-PCR method; type: cell-based; details: Hepatitis C virus subtype 1a
T1 sequence (whole entry): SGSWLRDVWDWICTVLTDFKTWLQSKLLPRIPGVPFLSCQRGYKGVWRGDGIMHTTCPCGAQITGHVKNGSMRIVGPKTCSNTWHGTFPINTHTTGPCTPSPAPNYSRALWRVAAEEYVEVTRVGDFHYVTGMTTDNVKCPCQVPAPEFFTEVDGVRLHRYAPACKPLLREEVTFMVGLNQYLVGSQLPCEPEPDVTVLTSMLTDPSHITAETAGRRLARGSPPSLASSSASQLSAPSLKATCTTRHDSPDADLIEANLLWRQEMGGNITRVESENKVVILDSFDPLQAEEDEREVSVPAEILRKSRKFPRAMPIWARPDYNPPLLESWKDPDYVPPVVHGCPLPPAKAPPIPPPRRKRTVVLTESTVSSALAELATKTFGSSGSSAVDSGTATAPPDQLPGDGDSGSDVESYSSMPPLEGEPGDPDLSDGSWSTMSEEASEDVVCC

[4] = Clearance in Wistar Han rat at 2 mg/kg, iv by LC/MS method; type: ADME, organism-based; details: in vivo
Method in brief: (§2)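 Male Wistar Han rats, two per group, dosed IV at 2 mg/kg in 60% PEG200. Plasma was obtained by centrifuging the blood, and compound concentrations were measured by LC/MS.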

[5] = target: T2, Nonstructural protein 5A (Hepatitis C virus) (UniProt Q5L478); assay: Inhibition of NS5A L31V mutant in HCV genotype 1a infected in HuH7 replicon cells assessed as decrease in viral replication after 3 days by RT-PCR method; type: cell-based; details: Hepatitis C virus subtype 1a
T2 sequence (whole entry): T1 sequence (whole entry) with H93Y

[6] = AUC in Wistar Han rat at 10 mg/kg, po by LC/MS method; type: ADME, organism-based; details: in vivo; method in brief: as §1
[7] = target: T2, Nonstructural protein 5A (Hepatitis C virus); assay: Inhibition of NS5A in HCV genotype 1a infected in HuH7 replicon cells assessed as decrease in viral replication after 3 days by RT-PCR method; type: cell-based; details: Hepatitis C virus subtype 1a
[8] = target: T2, Nonstructural protein 5A (Hepatitis C virus); assay: Inhibition of NS5A in HCV genotype 1b infected in HuH7 replicon cells assessed as decrease in viral replication after 3 days by RT-PCR method; type: cell-based; details: Hepatitis C virus subtype 1b
[9] = target: T2, Nonstructural protein 5A (Hepatitis C virus); assay: Inhibition of NS5A in HCV genotype 3a infected in HuH7 replicon cells assessed as decrease in viral replication after 3 days by RT-PCR method; type: cell-based; details: Hepatitis C virus subtype 3a
[10] = target: T2, Nonstructural protein 5A (Hepatitis C virus); assay: Inhibition of NS5A L31M mutant in HCV genotype 2b infected in HuH7 replicon cells assessed as decrease in viral replication after 3 days by RT-PCR method; type: cell-based; details: Hepatitis C virus subtype 2b
[11] = Oral bioavailability in Wistar Han rat at 10 mg/kg by LC/MS method; type: ADME, organism-based; details: in vivo; method in brief: as §1
[12] = Half life in Wistar Han rat at 2 mg/kg, iv by LC/MS method; type: ADME, organism-based; details: in vivo; method in brief: as §2
[13] = target: T2, Nonstructural protein 5A (Hepatitis C virus); assay: Inhibition of NS5A in HCV genotype 4a infected in HuH7 replicon cells assessed as decrease in viral replication after 3 days by RT-PCR method; type: cell-based; details: Hepatitis C virus subtype 4a

Structure (SMILES) | concentration at 24 h [1] | Cmax [2] | EC90 [3] | clearance [4] | EC90 [5] | AUC [6] | EC90 [7] | EC90 [8] | EC90 [9] | EC90 [10] | bioavailability [11] | half-life [12] | EC90 [13]
COC(=O)N[C@H](C(=O)N1CCC[C@H]1c1ncc(-c2cc(F)c3c(c2)O[C@@H](c2ccc(C4CC4)s2)n2c-3cc3cc(-c4cnc([C@@H]5CCCN5C(=O)[C@@H](NC(=O)OC)C5CCO[C@@H](C)C5)[nH]4)ccc32)[nH]1)C(C)C (stereo partly specified) | 1 nM | 21 nM | 13 pM | 11 mL/min/kg | 2 pM | 0.19 µM·h | 5 pM | 7 pM | 8 pM | 23 pM | 1.3% | 5.5 h | 7 pM
COC(=O)N[C@H](C(=O)N1CCC[C@H]1c1ncc(-c2cc(F)c3c(c2)O[C@@H](c2ccc(C(C)C)s2)n2c-3cc3cc(-c4cnc([C@@H]5CCCN5C(=O)[C@@H](NC(=O)OC)[C@@H]5CCOC(C)(C)C5)[nH]4)ccc32)[nH]1)C(C)C | 4 nM | 100 nM | 36 pM | 5 mL/min/kg | 4 pM | 0.8 µM·h | 4 pM | 5 pM | 6 pM | 38 pM | 2.7% | 9.6 h | 6 pM
COC(=O)N[C@H](C(=O)N1CCC[C@H]1c1ncc(-c2cc(F)c3c(c2)O[C@@H](c2cnc(C(C)C)s2)n2c-3cc3cc(-c4cnc([C@@H]5CCCN5C(=O)[C@@H](NC(=O)OC)[C@@H]5CCOC(C)(C)C5)[nH]4)ccc32)[nH]1)C(C)C |  |  | 329 pM |  | 4 pM |  | 6 pM | 6 pM | 38 pM | 19 pM |  |  | 7 pM
COC(=O)N[C@H](C(=O)N1CCC[C@H]1c1ncc(-c2cc(F)c3c(c2)O[C@@H](c2ccc(C4CC4)s2)n2c-3cc3cc(-c4cnc([C@@H]5CCCN5C(=O)[C@@H](NC(=O)OC)[C@H]5CCOC(C)(C)C5)[nH]4)ccc32)[nH]1)C(C)C | 1 nM | 25 nM | 18 pM | 11 mL/min/kg | 2 pM | 0.24 µM·h | 4 pM | 7 pM | 9 pM | 27 pM | 1.6% | 5.2 h | 7 pM
CCc1ncc([C@@H]2Oc3cc(-c4cnc([C@@H]5CCCN5C(=O)[C@@H](NC(=O)OC)C(C)C)[nH]4)cc(F)c3-c3cc4cc(-c5cnc([C@@H]6CCCN6C(=O)[C@@H](NC(=O)OC)[C@@H]6CCOC(C)(C)C6)[nH]5)ccc4n32)s1 | 1 nM | 10 nM | 17 pM | 29 mL/min/kg | 5 pM | 0.05 µM·h | 6 pM | 5 pM | 6 pM | 41 pM | 0.8% | 5.3 h | 4 pM
CCc1ccc([C@@H]2Oc3cc(-c4cnc([C@@H]5CCCN5C(=O)[C@@H](NC(=O)OC)[C@@H]5CCOC(C)(C)C5)[nH]4)cc(F)c3-c3cc4cc(-c5cnc([C@@H]6CCCN6C(=O)[C@@H](NC(=O)OC)C(C)C)[nH]5)ccc4n32)s1 | 2 nM | 20 nM | 155 pM | 9 mL/min/kg | 46 pM | 0.23 µM·h | 33 pM | 67 pM | 82 pM | 349 pM | 1.2% | 5.9 h | 106 pM
COC(=O)N[C@H](C(=O)N1CCC[C@H]1c1ncc(-c2cc(F)c3c(c2)O[C@@H](c2ccc(C4CC4)s2)n2c-3cc3cc(-c4cnc([C@@H]5CCCN5C(=O)[C@@H](NC(=O)OC)C5CCO[C@H](C)C5)[nH]4)ccc32)[nH]1)C(C)C (stereo partly specified) | 1 nM | 25 nM | 9 pM | 11 mL/min/kg | 3 pM | 0.21 µM·h | 4 pM | 4 pM | 7 pM | 14 pM | 1.4% | 4.7 h | 10 pM
COC(=O)N[C@H](C(=O)N1CCC[C@H]1c1ncc(-c2ccc3c(c2)cc2n3[C@H](c3ccc(C4CC4)s3)Oc3cc(-c4cnc([C@@H]5CCCN5C(=O)[C@@H](NC(=O)OC)[C@@H]5CCOC(C)(C)C5)[nH]4)cc(F)c3-2)[nH]1)C(C)C | 4 nM | 40 nM | 36 pM | 9 mL/min/kg | 1 pM | 0.45 µM·h | 6 pM | 5 pM | 13 pM | 31 pM | 2% | 6 h | 4 pM
COC(=O)N[C@H](C(=O)N1CCC[C@H]1c1ncc(-c2cc(F)c3c(c2)O[C@@H](c2nc4c(s2)CCC4)n2c-3cc3cc(-c4cnc([C@@H]5CCCN5C(=O)[C@@H](NC(=O)OC)[C@@H]5CCOC(C)(C)C5)[nH]4)ccc32)[nH]1)C(C)C |  |  | 590 pM |  |  |  | 5 pM | 4 pM | 13 pM | 174 pM |  |  | 7 pM
COC(=O)N[C@H](C(=O)N1CCC[C@H]1c1ncc(-c2ccc3c(c2)cc2n3[C@H](c3ccc4c(c3)OCCN4C)Oc3cc(-c4cnc([C@@H]5CCCN5C(=O)[C@@H](NC(=O)OC)C5CCOCC5)[nH]4)cc(F)c3-2)[nH]1)C(C)C | 1 nM | 16 nM | 73 pM | 13 mL/min/kg |  | 0.1 µM·h | 71 pM | 7 pM | 17 pM | 54 pM | 0.8% | 3.8 h | 9 pM
CC[C@@H]1CC([C@H](NC(=O)OC)C(=O)N2CCC[C@H]2c2ncc(-c3ccc4c(c3)cc3n4[C@H](c4ccc(C5CC5)s4)Oc4cc(-c5cnc([C@@H]6CCCN6C(=O)[C@@H](NC(=O)OC)C(C)C)[nH]5)cc(F)c4-3)[nH]2)C[C@H](CC)O1 (stereo partly specified) |  |  | 642 pM |  |  |  | 17 pM |  | 62 pM | 2700 pM |  |  | 
CCCc1ccc([C@@H]2Oc3cc(-c4cnc([C@@H]5CCCN5C(=O)[C@@H](NC(=O)OC)C(C)C)[nH]4)cc(F)c3-c3cc4cc(-c5cnc([C@@H]6CCCN6C(=O)[C@@H](NC(=O)OC)[C@@H]6CCOC(C)(C)C6)[nH]5)ccc4n32)s1 |  |  | 78 pM |  | 6 pM |  | 10 pM | 9 pM | 16 pM | 84 pM |  |  | 11 pM
COC(=O)N[C@H](C(=O)N1CCC[C@H]1c1ncc(-c2ccc3c(c2)cc2n3[C@H](c3ccc4c(c3)OCCC4)Oc3cc(-c4cnc([C@@H]5CCCN5C(=O)[C@@H](NC(=O)OC)C5CCOCC5)[nH]4)cc(F)c3-2)[nH]1)C(C)C |  | 10 nM | 8 pM | 19 mL/min/kg | 1 pM | 0.05 µM·h | 2 pM | 3 pM | 3 pM | 5 pM | 0.5% | 1.9 h | 2 pM
COC(=O)N[C@H](C(=O)N1CCC[C@H]1c1ncc(-c2cc(F)c3c(c2)O[C@@H](c2ccc4c(c2)O[C@@H](C)CC4)n2c-3cc3cc(-c4cnc([C@@H]5CCCN5C(=O)[C@@H](NC(=O)OC)[C@@H]5CCOC(C)(C)C5)[nH]4)ccc32)[nH]1)C(C)C |  |  | 348 pM |  | 5 pM |  | 5 pM | 7 pM | 8 pM | 102 pM |  |  | 8 pM
